# Cl transport mod: KCC2 (human) Cl- transport modulation; KCC2 cells, thallium flux FluoZin-2 fluorescence; 190,000 compounds, 2.2% hits; Q9H2X9; B-score of Tl+ flux slope (higher = more flux/activation; lower = inhibition) at 10 µM;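 active = thallium flux slope and its plate-corrected score both differing from the plate sample mean at a set confidence after two filtering rounds, in either direction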;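 note: slope of fluorescence scaled to starting intensity during 10 to 20 s after thallium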
# ROMK primary: human ROMK K+ channel modulation, primary screen; AID 1918; P48048; 130,000 compounds, 2% hits; Tet-inducible ROMK, thallium flux fluorescence; actives lie on both sides; B-score at 10 µM;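 active = signal ratio slope over the read window, or its plate-corrected B-score, at least 3 SD from the plate mean, either direction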;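 note: B-score of the F/F0 ratio slope over 7 to 12 s after thallium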
# Target sequence (P48048 whole entry, looked up): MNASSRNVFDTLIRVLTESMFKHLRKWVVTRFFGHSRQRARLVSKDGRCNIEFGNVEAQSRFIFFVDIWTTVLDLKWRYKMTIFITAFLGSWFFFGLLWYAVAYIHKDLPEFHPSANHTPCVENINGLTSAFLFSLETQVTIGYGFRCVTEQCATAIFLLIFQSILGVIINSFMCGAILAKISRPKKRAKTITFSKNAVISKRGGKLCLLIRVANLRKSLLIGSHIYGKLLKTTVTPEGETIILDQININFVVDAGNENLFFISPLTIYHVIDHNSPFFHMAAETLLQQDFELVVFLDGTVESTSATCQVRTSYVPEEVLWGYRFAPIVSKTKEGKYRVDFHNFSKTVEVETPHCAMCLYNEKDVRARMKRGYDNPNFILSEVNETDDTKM
# L major viab: Leishmania major promastigote growth inhibition; Leishmania major promastigotes, resazurin fluorescence viability; 200,000 compounds, 9% hits; inhibition, % at 10 µM; AID 1063; in the data active = inhibition above about 50%;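 note: promastigotes grown with compound for 44 hours at 28 °C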
# WT yeast gro inh: growth inhibition of WT yeast, mitochondrial fusion screen; mitochondrial fusion phenotypic screen, WT strain; inhibition, % at 10 µM; 190,000 compounds, 2.1% hits; in the data active = inhibition above about 58%; tested in S. cerevisiae
# Diaph inh CS: counter-screen for diaphorase-based assays: diaphorase inhibitors and chemical oxidizers | diaphorase resazurin-to-resorufin fluorescence, NADH, 16 min; bacterial (C. kluyveri) enzyme, not human | 190,000 compounds, 0.69% hits | inhibition, % at 20 µM;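 active = primary screen inhibition at 20 µM above a set limit, cut at about 50% in these data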;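 note: plate controls were DMSO with full reaction for no effect and wells lacking NADH for full effect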
#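 Assay system: diaphorase enzyme from Clostridium kluyveri; Input: enzyme working solution with 0.14 U/mL diaphorase; Timing: 16 min at room temperature; Technique: resorufin fluorescence, excitation 544 nm, emission 590 nm; Benchmarks: positive control minus NADH, DMSO neutral control.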
# Diaph act CS: counter-screen for diaphorase-based assays: diaphorase activators and chemical reducers | Diaphorase/resazurin coupled assay, resorufin fluorescence, 16 min; hits give high values; 1 = vehicle wells, 0 = NADH-free wells | activation factor at 20 µM | 190,000 compounds, 0.005% hits | AID 1229;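 active = diaphorase activity raised at least twofold by the compound at 20 µM; inactive = activation factor below 2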
#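 Test system: Clostridium kluyveri diaphorase, purified enzyme; input: enzyme 0.07 U/mL final; buffer or medium: 50 mM HEPES pH 7.4 with 4.542 mM MgCl2, 0.005% Tween 20; also added: 0.114 mM NADH and 0.1 mM resazurin, final amounts; schedule: 16 min enzyme reaction, ambient temperature; technique: fluorescence of resorufin, 544 nm excitation, 590 nm emission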
# The depositor's hits bear a star; nt = no result given. Only some compounds are listed: those with a hit (about 12% of all), similar ones and a draw of the others.
SMILES,Cl transport mod,ROMK primary,L major viab,WT yeast gro inh,Diaph inh CS,Diaph act CS
CC(Sc1ccsc1[N+](=O)[O-])C(=O)NCc1ccco1 (stereo not given),0.18,-0.62,30,-1,10,0.9
COc1ccc(C(O)C(CN2CCOCC2)c2ccccc2)cc1 (stereo not given),nt,-0.67,89*,-4,10,0.9
CCCCN(C)C(=S)Nc1ccc(Oc2ccccc2)cc1,-1.9,nt,-4,59*,21,0.8
CCOC(=O)C1(Cc2cccc(Cl)c2)CCCN(C(=O)C2CC2)C1 (stereo not given),-0.081,nt,-1,-2,22,0.8
O=C(Nc1ccc(Nc2ccncc2)cc1)c1ccc(Nc2ccnc3ccc([N+](=O)[O-])cc23)cc1[N+](=O)[O-],0.8,nt,nt,nt,nt,nt
COc1ccccc1NC(=S)NCCc1ccc(Cl)cc1,-0.58,nt,15,-1,3,1
CCCSc1ncc(Cl)c(C(=O)Nc2ccc(S(=O)(=O)N3CC(C)OC(C)C3)cc2)n1 (stereo not given),nt,0.53,9,-28,24,0.8
CC/C(=N\NC(=S)Nc1cc(C)ccc1C)c1ccc(OC(F)F)cc1,7.7*,-0.7,74*,66*,7,0.9
COCCCNc1ncnc2ccc(C)cc12,0.63,nt,42,-16,3,1
CC(NC(=O)C(Cc1ccccc1)NC(=O)c1ccccc1)C(=O)O (stereo not given),0.11,nt,85*,-9,6,0.9
CCN(c1ccccc1)S(=O)(=O)c1ccc(OC)c(NC(=O)CNCC(C)O)c1 (stereo not given),0.017,-0.14,64*,5,4,1
COc1cccc(/C(C#N)=C/c2c(-c3ccc(Cl)cc3)nc3c(C)cccn23)c1,-0.12,nt,67*,11,6,0.9
CCc1ccccc1NC(=O)Cc1ccc(-n2cccc2)cc1,-1.1,-0.084,6,4,0,1
Cc1ccc(Cn2c(SCC(=O)N/N=C/c3ccc(C)o3)nc3ccccc32)cc1,-0.3,-0.13,11,45,16,0.8
CC1=CC(C)(C)N(C(=O)CCl)c2cc(C)ccc21,-0.087,0.021,2,-29,10,0.9
O=S(=O)(c1ccccc1)N(CC(O)Cn1c2ccccc2c2ccccc21)c1ccccc1 (stereo not given),0.03,nt,100*,51,5,0.9
Cc1cc(N2CCN(C)CC2)nc2ccc(NC(=S)N3CCN(c4ccc(F)cc4)CC3)cc12,1.2,-0.76,100*,0,5,1
Cc1cc2nccc(-c3cccnc3)n2n1,-0.0006,-0.56,-1,-3,0,1
CCC(C)N(C(=O)CSc1nc(-c2ccccc2)cs1)C1CCS(=O)(=O)C1 (stereo not given),-0.0076,0.06,7,-27,19,0.8
O=C1Nc2ccccc2/C1=N/c1sc2c(c1C(=O)NCCc1ccccc1)CCCC2,2,0.077,22,5,17,0.8
CCC(C)c1ccc(S(=O)(=O)N2CCN(C(C)CC(=O)O)CC2)cc1 (stereo not given),0.2,0.53,48,7,2,1
O=C(Nc1ccc(N2CCCC2)c(Cl)c1)c1cccnc1,-0.64,nt,68*,14,-13,1.1
C=CCCC(=O)Nc1nc(C)c(-c2csc(Nc3ccccc3OC)n2)s1,-0.77,nt,70*,-11,18,0.8
CC(C)N(C(=O)CSc1nnc(Cc2csc(Nc3ccccc3)n2)o1)C(C)C,-2.9,-0.82,8,30,15,0.9
Cc1ccc2sc(C)[n+](CCC(C)S(=O)(=O)[O-])c2c1 (stereo not given),2,nt,37,-4,11,0.9
SMILES,Cl transport mod,ROMK primary,L major viab,WT yeast gro inh,Diaph inh CS,Diaph act CS
CC1CC(C)(C)NC(=S)N1CC(=O)NCc1ccccc1Cl (stereo not given),0.0062,0.46,77*,-5,0,1
COC(=O)C1CCN(C(=O)COC(=O)[C@@H]2CC(O)CN2S(=O)(=O)c2ccc3c(c2)OCCO3)CC1 (stereo not given in full),0.51,nt,51*,2,10,0.9
CC1(C)CC(NC(=O)COc2ccc3ccccc3c2)CC(C)(C)N1,-0.61,nt,83*,-2,8,0.9
c1ccc(COc2ccc(OCCN3CCCCC3)cc2)cc1,-0.35,-1.7,100*,22,4,1
CC(=O)c1c(C)[nH]c(C(=O)OCC(=O)Nc2ccc(Cl)cc2[N+](=O)[O-])c1C,-0.63,nt,-9,11,16,0.8
Cc1coc(C)c1C(=O)CC1(O)C(=O)Nc2cc(Cl)cc(Cl)c21 (stereo not given),0.2,nt,19,67*,22,0.8
CN(C)c1ccc(/C=N/N2C(=N)N(c3ccccc3)C(=S)C2=Nc2ccccc2)cc1,0.13,-0.37,1,nt,nt,nt
O=[N+]([O-])c1ccc(Cl)c2cccnc12,-0.12,0.061,3,-14,-19,1.2
CC(NCCc1ccc(O)cc1)C(O)c1ccc(O)cc1 (stereo not given),-0.45,nt,-7,-11,4,1
OC(CN1c2ccccc2Sc2ccccc21)Cn1nnc2ccccc21 (stereo not given),nt,nt,48,16,27,0.7
Cc1[nH]n(C2=NCCS2)c(=O)c1N=Nc1ccccc1,0.66,-1.4,80*,6,12,0.9
N#C/C(=C\c1ccco1)C(=O)NCC1CCCO1 (stereo not given),2.3,nt,27,2,12,0.9
COc1ccc(Cn2c(O)c(C=Nc3ccc(O)cc3)c3ccccc3c2=O)cc1,-0.12,0.33,94*,64*,13,0.9
CCOc1cc(/C=C2/C(=O)ON=C2C)ccc1OCc1ccccc1F,-1.7,nt,58*,11,14,0.9
CCCCCCCCNC(C)C(O)c1ccc(SC(C)C)cc1 (stereo not given),0.43,nt,100*,98*,-12,1.1
O=C(Nc1nc2cc3c(cc2s1)OCCO3)c1cccc(N2C(=O)CCC2=O)c1,-0.2,nt,55*,9,17,0.8
COc1ccc(/C=N/NC(=O)c2cccc(NC(=O)c3ccccc3Cl)c2)c(OC)c1,-1.9,0.17,53*,4,27,0.7
Cc1ccc(S(=O)(=O)N(C)CCCC(=O)Nc2ccc(C)cc2C)cc1,0.00042,nt,35,6,9,0.9
O=[N+]([O-])c1ccccc1OCCCNCc1ccccc1,0.13,0.61,98*,4,-2,1
COc1ccc(C(=O)COC(=O)CCCn2c(=O)oc3ccccc32)cc1,-0.98,0.043,-2,nt,nt,nt
COc1ccc(C2(c3ccc(O)cc3O)CC(c3ccccc3Cl)NC(=S)N2)cc1 (stereo not given),-1.3,nt,-11,-10,32,0.7
CC(=O)Nc1cc(C(=O)c2ccccc2)ccc1N1CCOCC1,nt,nt,1,9,6,0.9
COc1ccc(Oc2c(C)oc3c(CN4CCOCC4)c(O)ccc3c2=O)cc1,0.24,nt,6,2,9,0.9

# Source: PubChem BioAssay
